Experiment [1] has as its system Rattus norvegicus. Kind of experiment: Inhibition of carrageenan-induced paw oedema in Sprague-Dawley rat at 5.40 mg/kg, sc after 3 hrs. It counts as functional. As to conditions: read-out: Inhibition, route subcutaneous. The method in brief: (§1)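 Rats (n = 6/group) got the test agent s.c. (0.5 mL) as a 30 min pretreatment. Oedema was induced by sub-plantar 1% lambda-carrageenan in saline into the right hind paw, with saline in the contralateral paw. Paw volume was measured by plethysmometer before injection and at 1, 2, 3 and 4 h, and expressed as % change from pre-drug values.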
For orientation: Carrageenan injected into the paw causes an acute inflammation.

The subject of experiment [2] is Rattus norvegicus. Kind of experiment: Antinociceptive activity in Sprague-Dawley rat at 5.40 mg/kg, sc assessed as increase in latency time after 2 hrs by hot plate method. It counts as functional. As to conditions: dose 5.4 mg/kg; route subcutaneous. The method in brief: (§2)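 Rats (n = 6/group) were dosed s.c. 30 min before testing on a hot-plate held at 52 °C, 30 s cut-off. Reaction latency was read at 1 and 2 h and expressed as % increase over each group's pre-drug basal latency, with indomethacin as the reference control. Groups were compared by ANOVA and Duncan's test.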

Experiment [3] relates to Mus musculus. Kind of experiment: Antinociceptive activity in Swiss Albino mouse assessed as inhibition of acetic acid-induced writhes per 30 min at 5.40 mg/kg, sc. To be noted: 0.5 h.
Experiment [4] concerns Rattus norvegicus. Kind of experiment: Inhibition of carrageenan-induced paw oedema in Sprague-Dawley rat at 5.40 mg/kg, sc after 2 hrs. It is filed as functional. To be noted: read-out: Inhibition, route subcutaneous. The method in brief: as §1
Experiment [5] relates to Rattus norvegicus. Briefly: Antinociceptive activity in Sprague-Dawley rat at 5.40 mg/kg, sc assessed as increase in latency time after 1 hr by hot plate method. It is filed as functional. To be noted: dose 5.4 mg/kg; route subcutaneous. An outline of the steps:
as §2

Experiment [6] deals with Rattus norvegicus. Kind of experiment: Inhibition of carrageenan-induced paw oedema in Sprague-Dawley rat at 5.40 mg/kg, sc after 1 hr. It is filed as functional. As to conditions: read-out: Inhibition, route subcutaneous. The method in brief: as §1
Experiment [7] deals with Rattus norvegicus. Briefly: Antinociceptive activity in Sprague-Dawley rat assessed as inhibition of number of indomethacin-induced gastric lesions at 5.40 mg/kg, sc. As to conditions: Stomach, route subcutaneous. It counts as functional. An outline of the steps:
(§3)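 Sprague-Dawley rats (120–130 g, food and water ad libitum) got indomethacin 20 mg/kg s.c. to induce gastric mucosal damage, with the test agent given s.c. at the time of indomethacin injection. Rats were killed 24 h later. Stomachs were opened along the greater curvature, rinsed with saline, and lesions counted and severity-scored on a previously described scale. Results are % decrease versus the indomethacin control.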

Experiment [8] has as its system Rattus norvegicus. Briefly: Inhibition of carrageenan-induced paw oedema in Sprague-Dawley rat at 5.40 mg/kg, sc after 4 hrs. It is filed as functional. To be noted: read-out: Inhibition, route subcutaneous. The method in brief: as §1
Experiment [9] concerns Rattus norvegicus. Briefly: […] in Sprague-Dawley rat assessed as inhibition of indomethacin-induced gastric lesions severity at 5.40 mg/kg, sc. It counts as functional. As to conditions: Stomach, route subcutaneous. The method in brief: as §3
Experiment [10] has as its system Rattus norvegicus. Briefly: Inhibition of carrageenan-induced paw oedema in Sprague-Dawley rat at 4 mg/kg, sc after 3 hrs. It counts as functional. To be noted: read-out: Inhibition, route subcutaneous. An outline of the steps: as §1
In experiment [11] the test system is Rattus norvegicus. Kind of experiment: Inhibition of carrageenan-induced paw oedema in Sprague-Dawley rat at 4 mg/kg, sc after 1 hr. It counts as functional. To be noted: read-out: Inhibition, route subcutaneous. The method in brief: as §1
The test system of experiment [12] is Rattus norvegicus. Kind of experiment: […] in Sprague-Dawley rat assessed as inhibition of number of indomethacin-induced gastric lesions at 4 mg/kg, sc. It counts as functional. To be noted: Stomach, route subcutaneous. The method in brief:
as §3

Experiment [13] relates to Mus musculus. Briefly: Antinociceptive activity in Swiss Albino mouse assessed as inhibition of acetic acid-induced writhes per 30 min at 4 mg/kg, sc. As to conditions: 0.5 h, read-out: Inhibition.
Experiment [14] concerns Rattus norvegicus. Kind of experiment: Inhibition of carrageenan-induced paw oedema in Sprague-Dawley rat at 4 mg/kg, sc after 4 hrs. To be noted: read-out: Inhibition, route subcutaneous. It is filed as functional. The method in brief:
as §1

Experiment [15] relates to Rattus norvegicus. Kind of experiment: Antinociceptive activity in Sprague-Dawley rat at 4 mg/kg, sc assessed as increase in latency time after 2 hrs by hot plate method. It counts as functional. To be noted: route subcutaneous. An outline of the steps:
as §2
On the technique in general: In hot-plate and tail-flick tests a longer latency is read as antinociception.

In experiment [16] the test system is Rattus norvegicus. Briefly: Inhibition of carrageenan-induced paw oedema in Sprague-Dawley rat at 4 mg/kg, sc after 2 hrs. It counts as functional. As to conditions: read-out: Inhibition, route subcutaneous. An outline of the steps: as §1
For experiment [17], the system named is Rattus norvegicus. Kind of experiment: Antinociceptive activity in Sprague-Dawley rat at 4 mg/kg, sc assessed as increase in latency time after 1 hr by hot plate method. It is filed as functional. To be noted: route subcutaneous. The method in brief:
as §2

The subject of experiment [18] is Rattus norvegicus. Kind of experiment: […] in Sprague-Dawley rat assessed as inhibition of indomethacin-induced gastric lesions severity at 4 mg/kg, sc. It is filed as functional. To be noted: Stomach, route subcutaneous. An outline of the steps: as §3
Experiment [19] concerns Rattus norvegicus. Kind of experiment: Inhibition of carrageenan-induced paw oedema in Sprague-Dawley rat at 5.16 mg/kg, sc after 2 hrs. It is filed as functional. To be noted: route subcutaneous. An outline of the steps:
as §1

For experiment [20], the system named is Rattus norvegicus. Briefly: Antinociceptive activity in Sprague-Dawley rat assessed as inhibition of number of indomethacin-induced gastric lesions at 5.16 mg/kg, sc. It is filed as functional. As to conditions: Stomach, route subcutaneous. The method in brief: as §3
The subject of experiment [21] is Rattus norvegicus. Briefly: Inhibition of carrageenan-induced paw oedema in Sprague-Dawley rat at 5.16 mg/kg, sc after 4 hrs. It counts as functional. As to conditions: route subcutaneous. The method in brief:
as §1

Experiment [22] relates to Rattus norvegicus. Kind of experiment: Inhibition of carrageenan-induced paw oedema in Sprague-Dawley rat at 5.16 mg/kg, sc after 3 hrs. It is filed as functional. As to conditions: read-out: Inhibition, route subcutaneous. The method in brief:
as §1

The subject of experiment [23] is Rattus norvegicus. Briefly: […] in Sprague-Dawley rat assessed as inhibition of indomethacin-induced gastric lesions severity at 5.16 mg/kg, sc. It is filed as functional. To be noted: Stomach, route subcutaneous. An outline of the steps:
as §3

Experiment [24] concerns Rattus norvegicus. Briefly: Antinociceptive activity in Sprague-Dawley rat at 5.16 mg/kg, sc assessed as increase in latency time after 1 hr by hot plate method. As to conditions: route subcutaneous. It is filed as functional. The method in brief: as §2
In experiment [25] the test system is Rattus norvegicus. Briefly: Antinociceptive activity in Sprague-Dawley rat at 5.16 mg/kg, sc assessed as increase in latency time after 2 hrs by hot plate method. To be noted: route subcutaneous. It counts as functional. The method in brief: as §2
Experiment [26] concerns Rattus norvegicus. Briefly: Inhibition of carrageenan-induced paw oedema in Sprague-Dawley rat at 5.16 mg/kg, sc after 1 hr. It counts as functional. As to conditions: read-out: Inhibition, route subcutaneous. The method in brief:
as §1

Experiment [27] has as its system Mus musculus. Briefly: Antinociceptive activity in Swiss Albino mouse assessed as inhibition of acetic acid-induced writhes per 30 min at 5.16 mg/kg, sc. To be noted: 0.5 h, read-out: Inhibition.

On to `COc1ccc2c(c1)c(CCNC(C)=O)c1n2C(=N)C=C1NN`, for which the inhibition in vivo at 5.4 mg/kg in experiment [1] was 44.2%; in experiment [3] it was -81.1%; in experiment [4], 52.6%; in experiment [6], 54.8%; in experiment [7] it was 53.9%; in experiment [8], 36.8%. In addition, the inhibition in vivo at 5.4 mg/kg in experiment [9] was determined as 57.7%. Besides, the Activity in experiment [2] was 243.7%; in experiment [5] it was 43.7%.

Take `COc1ccc2[nH]cc(CCNC(C)=O)c2c1` [MELATONIN]: the inhibition in vivo at 4 mg/kg was 44.4% in [10]; 50.8% in experiment [11]; 56.3% in [12]; 55.6% in experiment [13]; 30% in [14]; 50.1% in experiment [16]. In addition, the inhibition in vivo at 4 mg/kg in [18] worked out at 69%. Besides, the Activity is reported as 96% in [15] and 39.7% in experiment [17].

On to `COc1ccc2c(c1)c(CCNC(C)=O)c1n2C(=O)CC1=O`, for which the inhibition in vivo at 5.16 mg/kg in experiment [19] is -35.7%; in [20] it was 43.5%; in [21], -27.1%; in [22], 30%; in experiment [23] it was 54.8%; in [26], 42.9%. Also, in experiment [27], the inhibition in vivo at 5.16 mg/kg worked out at 24.4%. Further, the Activity in experiment [24] came to 103.6%; in [25] it was 132.3%.

These data come from ChEMBL document CHEMBL1147958, “Evaluation of the anti-inflammatory and anti-nociceptive activities of novel synthesized melatonin analogues” (2007).
